Activity calls are given as the source filed them. The calls are words filed in the database; no cut-off is given here.
What was measured:
[1] = target: cGMP-dependent protein kinase (Eimeria tenella, UniProt Q8MMZ8); test: Inhibition of Eimeria tenella parasite-specific cGMP-dependent protein kinase
Eimeria maxima [2] = test: Antiparasitic activity against Eimeria maxima at 50 ppm administered orally through feed after 7 days; format: functional
Method in brief: (§1)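 Each compound was given orally in the feed, and its anticoccidial activity was ranked in a seven-day efficacy model. Each Eimeria species got its own quantitative measure.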

Eimeria acervulina [3] = test: Antiparasitic activity against Eimeria acervulina at 50 ppm administered orally through feed after 7 days; format: functional; method in brief: as §1
Eimeria tenella [4] = test: Antiparasitic activity against Eimeria tenella at 50 ppm administered orally through feed after 7 days; format: functional; method in brief: as §1
Eimeria mitis [5] = test: Antiparasitic activity against Eimeria mitis at 50 ppm administered orally through feed after 7 days; format: functional; method in brief: as §1
Eimeria tenella [6] = test: Antiparasitic activity against Eimeria tenella at 6 ppm administered orally through feed after 7 days; format: functional; method in brief: as §1
Eimeria acervulina [7] = test: Antiparasitic activity against Eimeria acervulina at 6 ppm administered orally through feed after 7 days; format: functional; method in brief: as §1
Eimeria mitis [8] = test: Antiparasitic activity against Eimeria mitis at 6 ppm administered orally through feed after 7 days; format: functional; method in brief: as §1
Eimeria maxima [9] = test: Antiparasitic activity against Eimeria maxima at 6 ppm administered orally through feed after 7 days; format: functional; method in brief: as §1

Sequence of cGMP-dependent protein kinase (Q8MMZ8 whole entry): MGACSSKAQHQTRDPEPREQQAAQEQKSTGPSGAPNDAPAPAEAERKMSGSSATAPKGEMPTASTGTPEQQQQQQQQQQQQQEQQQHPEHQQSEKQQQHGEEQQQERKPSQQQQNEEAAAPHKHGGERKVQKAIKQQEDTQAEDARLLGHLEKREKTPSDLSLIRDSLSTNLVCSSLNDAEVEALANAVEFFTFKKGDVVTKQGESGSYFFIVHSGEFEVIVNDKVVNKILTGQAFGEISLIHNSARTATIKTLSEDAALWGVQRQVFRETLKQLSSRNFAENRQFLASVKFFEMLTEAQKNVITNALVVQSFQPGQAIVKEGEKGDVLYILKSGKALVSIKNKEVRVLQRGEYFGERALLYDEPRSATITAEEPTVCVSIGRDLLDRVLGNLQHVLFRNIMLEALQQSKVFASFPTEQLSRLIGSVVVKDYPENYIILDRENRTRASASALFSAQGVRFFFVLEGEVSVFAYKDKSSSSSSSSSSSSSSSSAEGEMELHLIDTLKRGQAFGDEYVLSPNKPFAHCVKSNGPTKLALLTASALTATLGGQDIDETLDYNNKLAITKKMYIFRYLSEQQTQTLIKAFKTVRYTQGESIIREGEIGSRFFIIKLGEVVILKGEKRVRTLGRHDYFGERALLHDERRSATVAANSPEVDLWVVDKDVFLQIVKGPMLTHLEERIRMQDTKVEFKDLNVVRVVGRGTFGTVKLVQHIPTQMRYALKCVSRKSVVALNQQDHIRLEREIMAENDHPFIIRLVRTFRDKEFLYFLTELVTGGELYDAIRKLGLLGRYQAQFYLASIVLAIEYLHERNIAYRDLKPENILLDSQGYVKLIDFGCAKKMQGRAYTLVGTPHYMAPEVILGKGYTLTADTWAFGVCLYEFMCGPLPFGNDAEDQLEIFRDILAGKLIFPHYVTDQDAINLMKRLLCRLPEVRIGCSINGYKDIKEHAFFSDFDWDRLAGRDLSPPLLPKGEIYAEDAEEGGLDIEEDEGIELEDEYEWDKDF

| IC50 [1] [nM] | Structure (SMILES) | Activity (Eimeria maxima [2]) [%] | Activity (Eimeria acervulina [3]) [%] | Activity (Eimeria tenella [4]) [%] | Activity (Eimeria mitis [5]) | Activity (Eimeria tenella [6]) [%] | Activity (Eimeria acervulina [7]) [%] | Activity (Eimeria mitis [8]) [%] | Activity (Eimeria maxima [9]) [%] |
| --- | --- | --- | --- | --- | --- | --- | --- | --- | --- |
| 0.3 | Nc1nccc(-c2c(-c3ccc(F)cc3)[nH]c3cc(C4CCN(CCO)CC4)ccc23)n1 | <50 | <50 | <50 | – | – | – | – | – |
| 0.15 | Fc1ccc(-c2[nH]c3cc(C4CCNCC4)ccc3c2-c2ccncc2)cc1 | <50 | <50 | <50 | <50% | – | – | – | – |
| 0.1 | OCCN1CCC(c2ccc3c(-c4ccncc4)c(-c4ccc(F)cc4)[nH]c3c2)CC1 | <50 | 80 | 50 | 80% | – | – | – | – |
| 0.8 | OCCN1CCC(c2ccc3c(-c4ccncn4)c(-c4ccc(F)cc4)[nH]c3c2)CC1 | <50 | 50 | 99 | 100% | – | – | – | – |
| 0.65 | Fc1ccc(-c2[nH]c3cc(C4CCNCC4)ccc3c2-c2ccncn2)cc1 | <50 | <50 | <50 | <50% | – | – | – | – |
| 0.15 | CN1CCC(c2ccc3c(-c4ccncc4)c(-c4ccc(F)cc4)[nH]c3c2)CC1 | 50 | 99 | 50 | 99% | – | – | – | – |
| 12.7 | CN1CCN(C(=O)c2ccc3[nH]c(-c4ccc(F)cc4)c(-c4ccncc4)c3c2)CC1 | – | <50 | 80 | inactive | – | – | – | – |
| 0.16 | CCN1CCC(c2ccc3c(-c4ccncc4)c(-c4ccc(F)cc4)[nH]c3c2)CC1 | 80 | <50 | 50 | 80% | – | – | – | – |
| 0.22 | CN1CCC(c2ccc3c(-c4ccnc(N)n4)c(-c4ccc(F)cc4)[nH]c3c2)CC1 | <50 | <50 | 80 | – | – | – | – | – |
| 0.21 | Nc1nccc(-c2c(-c3ccc(F)cc3)[nH]c3cc(C4CCNCC4)ccc23)n1 | <50 | <50 | <50 | – | – | – | – | – |
| 8.9 | CN1CCN(Cc2ccc3c(-c4ccncc4)c(-c4ccc(F)cc4)[nH]c3c2)CC1 | – | <50 | 80 | <50% | – | – | – | – |
| 0.62 | CN1CC(c2ccc3c(-c4ccncc4)c(-c4ccc(F)cc4)[nH]c3c2)C1 | – | <50 | 50 | <50% | – | – | – | – |
| 9.2 | Fc1ccc(-c2[nH]c3cc(N4CCOCC4)ccc3c2-c2ccncc2)cc1 | – | <50 | 50 | <50% | – | – | – | – |
| 1.6 | CN1CCC(Cc2ccc3c(-c4ccncc4)c(-c4ccc(F)cc4)[nH]c3c2)CC1 | – | <50 | <50 | 50% | – | – | – | – |
| 0.4 | CN1CCC(c2ccc3c(-c4ccncn4)c(-c4ccc(F)cc4)[nH]c3c2)CC1 | <50 | 99 | <50 | 50% | – | – | – | – |
| – | CN1CCC(c2ccn3c(-c4ccnc(N)n4)c(-c4ccc(F)cc4)nc3c2)CC1 | – | – | – | – | 100 | 80 | 80 | 100 |
| – | CN1CCN(c2ccc3c(-c4ccncc4)c(-c4ccc(F)cc4)[nH]c3c2)CC1 | – | <50 | <50 | <50% | – | – | – | – |
